UHRF1 MBD2 ctr: human UHRF1 methylated DNA binding inhibitors; inhibition, % at 4.4 µM; Q96T88; UHRF1 binding to methylated oligo, TR-FRET; 370,000 compounds, 0.75% hits; in the data active means inhibition above about 21%;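 further: UHRF1 SRA domain binding a hemimethylated CpG hairpin DNA probe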
MBD2 inh: MBD2-methylated oligo binding inhibition | AID 686964 | Q9UBB5 | TR-FRET, MBD2 binding to methylated oligonucleotide | 370,000 compounds, 0.31% hits | inhibition, % at 4.4 µM; in the data active means inhibition above about 13%
Target sequence (Q9UBB5 whole entry, looked up): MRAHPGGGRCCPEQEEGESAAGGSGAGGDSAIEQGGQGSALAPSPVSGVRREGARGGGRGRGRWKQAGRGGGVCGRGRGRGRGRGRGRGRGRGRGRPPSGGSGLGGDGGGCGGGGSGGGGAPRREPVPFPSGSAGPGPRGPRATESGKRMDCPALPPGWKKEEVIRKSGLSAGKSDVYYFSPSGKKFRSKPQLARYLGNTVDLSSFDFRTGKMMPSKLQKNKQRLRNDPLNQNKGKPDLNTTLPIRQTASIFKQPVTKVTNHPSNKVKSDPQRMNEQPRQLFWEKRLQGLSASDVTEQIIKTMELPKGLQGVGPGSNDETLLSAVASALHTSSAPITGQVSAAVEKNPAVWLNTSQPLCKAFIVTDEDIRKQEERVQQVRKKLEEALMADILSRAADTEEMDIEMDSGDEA
SUMO1 PPI mod: SUMO1-SIM interaction modulation; 360,000 compounds, 0.33% hits; SUMO1 binding to a labelled peptide, TR-FRET, 1 h; P63165; AID 602429; inhibition, % at 20 µM; in the data active means inhibition above about 37%
Target sequence (P63165 whole entry, looked up): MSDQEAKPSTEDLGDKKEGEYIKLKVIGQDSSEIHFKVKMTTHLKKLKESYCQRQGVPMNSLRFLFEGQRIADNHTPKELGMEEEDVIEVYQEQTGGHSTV
DNMT1 block: blocks human DNA methyltransferase DNMT1; P26358; DNMT1 molecular beacon, Hinp1I cleavage, fluorescence; inhibition (reported as % activation of signal), % at 10 µM; 360,000 compounds, 0.83% hits; in the data active means inhibition above about 50%
Pemphigus Ab inh: blocks pemphigus antibody binding to human desmoglein-3; 310,000 compounds, 0.48% hits; binding (percent of control), % at 10 µM; DSG3-coupled beads, scFv-anti-DSG3-GFP binding, flow cytometry; stronger effect = lower value; AID 588358; P32926;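 active means binding more than 3 SD below its plate's average and above zero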
HCV NS3 hel inh: inhibitors of Hepatitis C virus NS3 helicase; NS3 helicase DNA unwinding, Cy5 molecular beacon fluorescence; inhibition, % at 10.9 µM; 290,000 compounds, 0.56% hits;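 active means inhibition above the mean of all tested compounds plus 3 SD, set per campaign, cut at about 35% in these data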
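Control set: DMSO versus 110 µM thioflavine S; Material: NS3 helicase fragment of HCV; Measured by: Cy5 fluorescence at 0 and 60 min, beacon hairpin quenching; Read-out basis: percent inhibition from t60/t0 fluorescence ratio; Times: reaction time 60 min, 25 °C; Repeats: single replicate; Compound dosing: single dose, 10.9 µM nominal final, DMSO 0.8% final.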
Each line names hits and unclear results; the compound was inactive in the other large screens. This is a sample that favours compounds with a hit; in the whole collection about 2.5% have one here.

Cc1ccc2nc(-c3ccc(F)cc3)c(Cc3cccc(Cl)c3)n2c1	UHRF1 MBD2 ctr 66 (no result: Pemphigus Ab inh, HCV NS3 hel inh)
O=C(CSc1nc2ccccc2[nH]1)N1CCCCC1	none
COc1ccc(C2=NNC(=O)CC2)cc1	UHRF1 MBD2 ctr 22.8
Cc1cc(OCCN2CCOCC2)ccc1Cl	UHRF1 MBD2 ctr 22
CC1(C)C(/C=C/C=C/C=C/C=C2\N(CCCCS(=O)(=O)O)c3ccc4ccccc4c3C2(C)C)=[N+](CCCCS(=O)(=O)[O-])c2ccc3ccccc3c21	SUMO1 PPI mod 110, DNMT1 block 88, Pemphigus Ab inh 33 (no result: UHRF1 MBD2 ctr, MBD2 inh, HCV NS3 hel inh)
COC(=O)[C@]1(C)CCC[C@@]2(C)C3CC[C@@]4(C)C[C@]3(CC[C@H]12)C[C@H]4O (stereo not given in full)	none
O=C1CC(SCCO)C(=O)N1c1ccc(Oc2ccccc2)cc1 (stereo not given)	none
O=C(Cn1nnc2ccccc2c1=O)NCCc1ccc(Cl)cc1Cl	UHRF1 MBD2 ctr 28
Clc1cccc(Nc2nc(-c3ccncc3)nc3ccccc23)c1	SUMO1 PPI mod 61
Cc1cccc(N2CCN(c3ccc4cc(S(=O)(=O)N5CCCCC5)ccc4n3)CC2)c1C	UHRF1 MBD2 ctr 23
CC(NC(=O)C1CCN(CCOc2ccc(Cl)cc2)CC1)c1cccc2ccccc12 (stereo not given)	UHRF1 MBD2 ctr 25 (no result: Pemphigus Ab inh, HCV NS3 hel inh)
CCOC(=O)C1CCCN(C(=O)c2c(-c3ccccc3)noc2C)CC1 (stereo not given)	none (no result: Pemphigus Ab inh, HCV NS3 hel inh)
COc1ccccc1C(=O)NC(=S)NNC(=O)c1sc2ccccc2c1Cl	none
CCCCc1c(-c2ccccc2OC)ncn1CCc1cccc(F)c1	UHRF1 MBD2 ctr 55.8 (no result: DNMT1 block, Pemphigus Ab inh, HCV NS3 hel inh)
CC1(C)CC(NS(=O)(=O)c2ccc3ccccc3c2)CC(C)(C)N1	Pemphigus Ab inh 32.8
Cc1cccc(N2C(S)=C(C#N)C(=O)NC23CCCCC3)c1	none
Cc1nc(Nc2ccncc2)c2oc3ccccc3c2n1	none
O=C(NCCN1CCCCC1)Nc1ccccc1F	none
O=C(NCCN1CCCCC1)Nc1ccc(F)cc1F	UHRF1 MBD2 ctr 22.7
COc1ccc(CC(=O)NC2CCCCCC2)c(OC)c1	Pemphigus Ab inh -48.3
[O-]/C(=C(\C(=S)Nc1cccc2ccccc12)[n+]1ccccc1)c1ccc(OC(F)F)cc1	UHRF1 MBD2 ctr 29.5
O=C(c1cccs1)N1CCN(S(=O)(=O)c2cccs2)CC1	none
CC(C)c1ccccc1NC(=O)COC(=O)CNC(=O)c1ccc(Br)cc1	none
COc1cccc(C2/C(=C(/O)c3ccccc3)C(=O)C(=O)N2Cc2ccco2)c1 (stereo not given)	none
O=C(COC(=O)/C=C/c1ccccc1[N+](=O)[O-])NC1CCS(=O)(=O)C1 (stereo not given)	none
CCOC(=O)Cc1nn(CC)c(=O)c2ccccc12	none
CC(=O)C1=C(O)CCC1=N	none
O=C(Nc1nc(-c2ccco2)c(-c2ccco2)s1)c1cnccn1	UHRF1 MBD2 ctr 40.5 (no result: SUMO1 PPI mod, DNMT1 block, Pemphigus Ab inh, HCV NS3 hel inh)
Cc1ccsc1CN(C)C(=O)CN1C(=O)NC2(CCCCC2C)C1=O (stereo not given)	none (no result: HCV NS3 hel inh)
O=C(C1CC1)N1N=C(c2cccc(Br)c2)CC1(O)C(F)(F)F (stereo not given)	none
Cc1ccc(S(=O)(=O)N2CCN(c3ccc(C(F)(F)F)cc3[N+](=O)[O-])CC2)cc1	Pemphigus Ab inh 67
O=C(Cc1cccs1)NCc1ccccc1	none
C=CCC[C@H](Cc1ccc(F)cc1)C(=O)OC[C@H](Cc1c[nH]c2ccccc12)NC(=O)[C@H](CC=C)CC(=O)N(CCO)Cc1ccccc1	none (no result: HCV NS3 hel inh)
COC(=O)N1CCN(c2ccc(C(C)=O)cc2)CC1	none (no result: Pemphigus Ab inh)
O=C(CCS(=O)(=O)c1ccc(Cl)cc1)NCCC1=CCCCC1	none
Cn1c(SCC(=O)NCc2ccco2)nnc1-c1ccccc1	none
O=C(c1ccc(Cl)c(Cl)c1)c1cnc(Nc2ccccc2)s1	Pemphigus Ab inh -25
COC(=O)c1ccc(-c2sc3nc(N4CCOCC4)c4c(c3c2N)CC(C)(C)OC4)o1	Pemphigus Ab inh 38
O=C(NCCSc1c[nH]c2ccccc12)C1CC1	UHRF1 MBD2 ctr 45
COc1cccc(NC(=O)c2cc(-c3ccco3)nc3ccccc23)c1	none (no result: HCV NS3 hel inh)
COc1ccc(NC(=O)CCNS(=O)(=O)c2cccc3nsnc23)cc1OC	none
O=C(Cc1c[nH]c2ccccc12)OCC(=O)c1ccccc1	UHRF1 MBD2 ctr 29
Cc1n[nH]c(C)c1CCC(=O)N/N=C/C=C/c1ccccc1	UHRF1 MBD2 ctr 88
O=C(Nc1ncnc2c1ncn2[C@@H]1O[C@H](/C=C/C(=O)N2CCN(c3ccc(F)cc3)CC2)[C@@H](O)[C@H]1O)c1ccccc1	none (no result: Pemphigus Ab inh, HCV NS3 hel inh)
OCCCN=c1cc(-c2ccccc2)oc2ccc(Cl)cc12	none
O=C(c1cc(-c2ccncc2)nc2ccccc12)N1CCCC(C(F)(F)F)C1 (stereo not given)	none (no result: HCV NS3 hel inh)
C/C(Cn1cnc([N+](=O)[O-])n1)=N/NC(=O)COc1ccccc1Cl	UHRF1 MBD2 ctr 24.4
CC(CS(=O)(=O)c1ccc2ccccc2c1)N1CCN(C2CCCCC2)CC1 (stereo not given)	none (no result: UHRF1 MBD2 ctr, MBD2 inh, SUMO1 PPI mod, DNMT1 block, Pemphigus Ab inh)
C#CCN(C(=O)CC1C(=O)NCCN1C/C=C/c1ccccc1)C1CCCCC1 (stereo not given)	UHRF1 MBD2 ctr 44
CC(C(=O)N1CCc2ccccc21)N(C)CC(=O)Nc1ccccc1Cl (stereo not given)	UHRF1 MBD2 ctr 33 (no result: HCV NS3 hel inh)
CCOC(=O)c1cn(-c2ccc(F)c(F)c2F)c2c(F)c(F)c(F)cc2c1=O	none
CCOc1ccc(/C=N/n2c(C)nc3ccccc3c2=O)cc1	Pemphigus Ab inh 68.2 (no result: UHRF1 MBD2 ctr, MBD2 inh)
C/C(=N\Nc1ccc(Cl)c(C(=O)O)c1)c1cc2ccccc2o1	UHRF1 MBD2 ctr 31
CCOc1ncccc1C(=O)N1CCN(S(=O)(=O)c2ccccc2)CC1	none
CC(C)C[C@H]1CNC(=S)N1CC1CCCN1C[C@H](Cc1ccccc1)N1C[C@H](Cc2ccc(O)cc2)N(CC2CCCCC2)C1=S (stereo not given in full)	none (no result: HCV NS3 hel inh)
Cc1ccc(S(=O)(=O)N2CCOCC2)cc1C(=O)Nc1ccc(-c2cn3ccsc3n2)cc1	SUMO1 PPI mod 45
COc1ccc(C(=O)NNC(=O)c2ccc3ccccc3c2)cc1	none (no result: HCV NS3 hel inh)
COc1cc2nc(CC(C)C)n(NC(=O)c3ccccc3)c(=O)c2cc1OC	none

Screening data as filed in PubChem BioAssay.
